Measured values from ChEMBL document CHEMBL1154049, “A versatile photoactivatable probe designed to label the diphosphate binding site of farnesyl diphosphate utilizing enzymes” (Bioorg Med Chem, 2009).
Calls of active or inactive are those of the source. The rule behind the calls is not given here.

Key:
[1] = molecular target: T1, Protein farnesyltransferase/geranylgeranyltransferase type-1 subunit alpha (Saccharomyces cerevisiae S288c, UniProt P29703); assay: Inhibition of Saccharomyces cerevisiae protein farnesyltransferase assessed as farnesylation of N-dansyl-GCVIA
T1 sequence (P29703 whole entry): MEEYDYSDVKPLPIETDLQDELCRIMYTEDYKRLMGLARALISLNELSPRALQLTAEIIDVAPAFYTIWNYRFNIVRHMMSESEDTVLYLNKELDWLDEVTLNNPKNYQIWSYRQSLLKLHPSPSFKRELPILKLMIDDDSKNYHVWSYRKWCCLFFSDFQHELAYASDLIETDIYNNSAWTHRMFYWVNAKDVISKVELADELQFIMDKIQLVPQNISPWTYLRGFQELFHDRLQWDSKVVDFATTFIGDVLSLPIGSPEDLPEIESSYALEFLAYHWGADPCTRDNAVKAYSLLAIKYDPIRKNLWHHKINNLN
How it was run: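 Purified ScPFTase at 5.0 nM; continuous fluorescence assay following dansyl fluorescence rise as N-dansyl-GCVIA (2.4 µM) is prenylated. For IC50, FPP fixed at 2.4 µM, inhibitor 0–20 µM, duplicates, direct fit of rate vs inhibitor concentration. For KI, 4×6 grid of duplicates with FPP at 1, 2, 5, 7.0 µM and inhibitor 0–2 µM; initial velocities, Eadie-Hofstee plot.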

Nostoc [2] = assay: Binding affinity to Nostoc PCC 7120 sesquiterpene synthase assessed as photolabeling at 29 uM by SDS-PAGE based phosphor imaging analysis in presence of excess farnesyl diphosphate; settings: tested as the 32P-labelled form
How it was run: (§1)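 Purified enzyme (50 µg/mL) in 52 mM Tris·HCl pH 7.0, 5.8 mM DTT, 12 mM MgCl2, 12 µM ZnCl2, 25 mM NH4HCO3 with [32P]probe 29 µM; irradiated 350 nm, 6 h, 4 °C; protection runs add FPP 100 µM final. SDS loading buffer, 70 °C 20 min, 12% Tris-Tricine SDS-PAGE, Coomassie stain, phosphorimaging.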

[3] = molecular target: T2, Protein farnesyltransferase/geranylgeranyltransferase type-1 subunit alpha (Saccharomyces cerevisiae S288c) (UniProt P29703); assay: Binding affinity to Saccharomyces cerevisiae protein farnesyltransferase assessed as photolabeling at 29 uM by SDS-PAGE based phosphor imaging analysis in presence of excess farnesyl diphosphate; settings: tested as the 32P-labelled form; how it was run: as §1
T2 sequence (whole entry): T1 sequence (P29703 whole entry)

[4] = molecular target: T2, Protein farnesyltransferase/geranylgeranyltransferase type-1 subunit alpha (Saccharomyces cerevisiae S288c); assay: Binding affinity to Saccharomyces cerevisiae protein farnesyltransferase assessed as enzyme beta subunit photolabeling at 29 uM by SDS-PAGE based phosphor imaging analysis; settings: tested as the 32P-labelled form; how it was run: as §1
[5] = molecular target: T2, Protein farnesyltransferase/geranylgeranyltransferase type-1 subunit alpha (Saccharomyces cerevisiae S288c); assay: Binding affinity to Saccharomyces cerevisiae protein farnesyltransferase assessed as photolabeling at 29 uM by SDS-PAGE based phosphor imaging analysis in absence of UV irradiation; settings: tested as the 32P-labelled form
[6] = molecular target: T2, Protein farnesyltransferase/geranylgeranyltransferase type-1 subunit alpha (Saccharomyces cerevisiae S288c); assay: Activity at Saccharomyces cerevisiae protein farnesyltransferase upto 200 uM by continuous fluorescence assay
How it was run: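 Purified yeast PFTase; continuous fluorescence read-out of dansyl signal increase on prenylation of N-dansyl-GCVIA acceptor, with analogue replacing FPP at up to 200 µM.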

[7] = molecular target: T2, Protein farnesyltransferase/geranylgeranyltransferase type-1 subunit alpha (Saccharomyces cerevisiae S288c); assay: Binding affinity to Saccharomyces cerevisiae protein farnesyltransferase assessed as enzyme alpha subunit photolabeling at 29 uM by SDS-PAGE based phosphor imaging analysis; settings: tested as the 32P-labelled form; how it was run: as §1
Drosophila melanogaster [8] = assay: Binding affinity to Drosophila melanogaster farnesyl diphosphate synthase assessed as photolabeling at 29 uM by SDS-PAGE based phosphor imaging analysis; settings: tested as the 32P-labelled form; how it was run: as §1
Nostoc [9] = assay: Binding affinity to Nostoc PCC 7120 sesquiterpene synthase assessed as photolabeling at 29 uM by SDS-PAGE based phosphor imaging analysis; settings: tested as the 32P-labelled form; how it was run: as §1
Drosophila melanogaster [10] = assay: Binding affinity to Drosophila melanogaster farnesyl diphosphate synthase assessed as photolabeling at 29 uM by SDS-PAGE based phosphor imaging analysis in absence of UV irradiation; settings: tested as the 32P-labelled form
[11] = molecular target: T3, Farnesyl diphosphate synthase (Escherichia coli K-12) (UniProt P22939); assay: Binding affinity to Escherichia coli farnesyl diphosphate synthase assessed as photolabeling at 29 uM by SDS-PAGE based phosphor imaging analysis in presence of excess farnesyl diphosphate; settings: tested as the 32P-labelled form; how it was run: as §1
T3 sequence (whole entry): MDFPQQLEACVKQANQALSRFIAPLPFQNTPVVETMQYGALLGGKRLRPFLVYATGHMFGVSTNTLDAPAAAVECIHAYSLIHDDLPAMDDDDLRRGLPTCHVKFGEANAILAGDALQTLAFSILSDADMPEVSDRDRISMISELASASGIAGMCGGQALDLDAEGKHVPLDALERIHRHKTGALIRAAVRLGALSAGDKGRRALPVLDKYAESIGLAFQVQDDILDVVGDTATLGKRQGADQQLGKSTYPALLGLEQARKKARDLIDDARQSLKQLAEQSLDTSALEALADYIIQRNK

[12] = molecular target: T3, Farnesyl diphosphate synthase (Escherichia coli K-12); assay: Binding affinity to Escherichia coli farnesyl diphosphate synthase assessed as photolabeling at 29 uM by SDS-PAGE based phosphor imaging analysis; settings: tested as the 32P-labelled form; how it was run: as §1
[13] = molecular target: T3, Farnesyl diphosphate synthase (Escherichia coli K-12); assay: Binding affinity to Escherichia coli farnesyl diphosphate synthase assessed as photolabeling at 29 uM by SDS-PAGE based phosphor imaging analysis in absence of UV irradiation; settings: tested as the 32P-labelled form
Drosophila melanogaster [14] = assay: Binding affinity to Drosophila melanogaster farnesyl diphosphate synthase assessed as photolabeling at 29 uM by SDS-PAGE based phosphor imaging analysis in presence of excess farnesyl diphosphate; settings: tested as the 32P-labelled form; how it was run: as §1
Nostoc [15] = assay: Inhibition of Nostoc PCC 7120 sesquiterpene synthase in presence of farnesyl diphosphate
How it was run: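 Purified cyclase (10 µg) in 200 µL 10 mM Tris·HCl pH 8.0, 10 mM MgCl2, 1.0 mM 2-mercaptoethanol with probe and/or FPP (50, 100 or 200 µM), sealed vial, 18 h at 25 °C; headspace sampled 10 min by SPME, GC/MS analysis of sesquiterpene product.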

Nostoc [16] = assay: Substrate activity at Nostoc PCC 7120 sesquiterpene synthase in absence of farnesyl diphosphate; settings: tested as the 32P-labelled form

SMILES | IC50 [1] [nM] | Ki [1] [nM] | Activity (Nostoc [2]) | Activity [3] | Activity [4] | Activity [5] | Activity [6] | Activity [7] | Activity (Drosophila melanogaster [8]) [%] | Activity (Nostoc [9]) | Activity (Drosophila melanogaster [10]) | Activity [11] | Activity [12] | Activity [13] | Activity (Drosophila melanogaster [14]) | inhibition (Nostoc [15]) | Activity (Nostoc [16])
C/C(=C\COP(=O)(O)OP(=O)(O)O)COCc1cccc(C(=O)c2ccccc2)c1 | 3400 | 610 | – | – | – | – | – | – | – | – | – | – | – | – | – | – | –
CC(C)=CCC/C(C)=C/CC/C(C)=C/COP(=O)(O)OP(=O)(O)Cc1ccc(C(=O)c2ccccc2)cc1 | 3000 | 480 | inactive | inactive | Active | inactive | inactive | inactive | 46 | Active | inactive | inactive | Active | inactive | inactive | inactive | Active
CC(C)=CCC/C(C)=C/CC/C(C)=C/COP(=O)(O)OP(=O)(O)Cc1cccc(C(=O)c2ccccc2)c1 | 5800 | – | – | inactive | Active | inactive | inactive | inactive | – | – | – | – | – | – | – | – | –
C/C(=C\COP(=O)(O)OP(=O)(O)O)CC/C=C(\C)COC(=O)[C-]([N+]#N)C(F)(F)F | 720 | 200 | – | – | – | – | – | – | – | – | – | – | – | – | – | – | –
